Experimental data: paper PMC10883374 (Science Advances, 2022)

Legend:
V66W/E67P mutant dSAMTOR = V66W/E67P mutant dSAMTOR (Drosophila melanogaster, UniProt Q9W138, E67P/V66W); experiment: ITC ligand binding, V66W/E67P dSAMTOR
Outline: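 Tag-free dSAMTOR, expressed as His6-SUMO fusion in E. coli BL21(DE3), purified by Ni-NTA and gel filtration into 10 mM Hepes pH 7.5, 150 mM NaCl, 1 mM DTT. At 25°C, 1 mM SAM or SAH was titrated into 0.2 mM protein over 20 injections, with a background titration into buffer. Single-site fit gave Kd, ΔH and n; ΔG and ΔS were calculated. Runs: three for measurable binding, two for undetectable binding.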

[1] = biological target: T1, D190A hSAMTOR interaction with GATOR1-KICSTOR (Homo sapiens, UniProt Q1RMZ1, D190A); experiment: Co-IP of Flag-hSAMTOR-D190A with HA-Nprl3 and Myc-Kaptin with or without SAM; format: biochemical; settings: HEK 293T cell lysates, 0.5 mM SAM
T1 sequence (Q1RMZ1 1-405 D190A): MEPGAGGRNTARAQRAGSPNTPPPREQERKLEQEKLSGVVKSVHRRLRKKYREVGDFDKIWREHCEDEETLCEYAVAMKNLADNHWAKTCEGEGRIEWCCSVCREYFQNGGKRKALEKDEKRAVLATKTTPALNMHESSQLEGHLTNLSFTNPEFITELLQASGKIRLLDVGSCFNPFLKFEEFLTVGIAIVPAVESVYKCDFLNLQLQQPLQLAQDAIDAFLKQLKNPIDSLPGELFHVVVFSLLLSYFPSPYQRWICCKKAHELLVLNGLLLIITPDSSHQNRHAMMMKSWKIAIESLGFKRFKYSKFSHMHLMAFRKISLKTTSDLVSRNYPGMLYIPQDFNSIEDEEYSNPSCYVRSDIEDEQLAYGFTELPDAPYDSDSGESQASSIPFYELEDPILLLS

[2] = biological target: T2, hSAMTOR MTase domain (residues 91 to 405) interaction with GATOR1-KICSTOR (Homo sapiens, UniProt Q1RMZ1); experiment: Co-IP of hSAMTOR C-terminal MTase domain; format: biochemical; settings: hSAMTOR CTD alone, HEK 293T cell lysates, 0.5 mM SAM
T2 sequence (Q1RMZ1 91-405): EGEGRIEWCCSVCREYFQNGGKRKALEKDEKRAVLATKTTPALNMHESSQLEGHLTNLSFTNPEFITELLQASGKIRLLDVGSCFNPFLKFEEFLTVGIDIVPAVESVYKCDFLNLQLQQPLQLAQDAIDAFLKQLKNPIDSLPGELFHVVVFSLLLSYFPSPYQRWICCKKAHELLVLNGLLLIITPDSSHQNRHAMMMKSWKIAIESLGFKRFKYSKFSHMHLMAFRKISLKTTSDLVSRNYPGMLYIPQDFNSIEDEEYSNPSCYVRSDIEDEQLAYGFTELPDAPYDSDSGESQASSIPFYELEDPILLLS
T2 sequence (Q12980 1-569 partner): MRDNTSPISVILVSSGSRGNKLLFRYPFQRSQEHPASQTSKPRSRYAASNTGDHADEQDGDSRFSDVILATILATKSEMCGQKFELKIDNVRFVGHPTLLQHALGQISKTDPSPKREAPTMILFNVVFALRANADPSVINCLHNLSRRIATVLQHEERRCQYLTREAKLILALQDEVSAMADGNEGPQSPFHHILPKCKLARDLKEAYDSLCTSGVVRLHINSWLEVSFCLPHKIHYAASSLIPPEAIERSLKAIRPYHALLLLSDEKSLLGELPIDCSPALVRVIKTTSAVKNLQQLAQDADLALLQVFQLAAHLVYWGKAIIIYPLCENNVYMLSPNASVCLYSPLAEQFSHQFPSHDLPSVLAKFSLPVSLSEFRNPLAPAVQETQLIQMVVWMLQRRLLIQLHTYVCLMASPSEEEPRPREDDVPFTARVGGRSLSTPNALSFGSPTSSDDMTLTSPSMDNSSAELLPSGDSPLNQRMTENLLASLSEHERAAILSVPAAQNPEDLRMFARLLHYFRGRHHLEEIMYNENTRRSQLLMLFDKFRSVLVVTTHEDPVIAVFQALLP
T2 sequence (Q9Y664 1-436 partner): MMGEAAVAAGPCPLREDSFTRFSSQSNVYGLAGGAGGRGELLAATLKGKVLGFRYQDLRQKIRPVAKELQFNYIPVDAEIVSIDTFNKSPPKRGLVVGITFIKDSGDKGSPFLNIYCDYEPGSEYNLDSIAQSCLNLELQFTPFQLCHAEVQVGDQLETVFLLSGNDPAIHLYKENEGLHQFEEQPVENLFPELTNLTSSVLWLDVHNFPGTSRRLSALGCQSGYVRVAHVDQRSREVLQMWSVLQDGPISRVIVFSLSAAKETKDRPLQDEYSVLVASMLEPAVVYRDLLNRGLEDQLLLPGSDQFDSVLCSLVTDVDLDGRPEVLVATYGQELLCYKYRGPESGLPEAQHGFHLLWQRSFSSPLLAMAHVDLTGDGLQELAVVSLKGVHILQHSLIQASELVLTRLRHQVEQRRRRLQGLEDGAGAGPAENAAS

hSAMTOR = settings: read-out: dissociation constant (Kd); cited from earlier work

Chain of V66W/E67P mutant dSAMTOR (Q9W138 whole entry V66W/E67P, the tested form may be a part): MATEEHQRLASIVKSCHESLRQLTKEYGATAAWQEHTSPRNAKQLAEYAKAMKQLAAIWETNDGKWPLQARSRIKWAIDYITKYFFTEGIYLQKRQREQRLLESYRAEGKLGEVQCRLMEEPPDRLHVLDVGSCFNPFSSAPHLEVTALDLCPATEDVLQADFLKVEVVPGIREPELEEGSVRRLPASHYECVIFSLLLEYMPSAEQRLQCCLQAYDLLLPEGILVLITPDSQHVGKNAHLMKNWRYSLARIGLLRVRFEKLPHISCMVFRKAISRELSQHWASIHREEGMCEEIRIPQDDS

C[S+](CC[C@H](N)C(=O)[O-])C[C@H]1O[C@@H](n2cnc3c(N)ncnc32)[C@H](O)[C@@H]1O (stereo partly drawn) [SAM, S-adenosylmethionine]
Kd (V66W/E67P mutant dSAMTOR): 9.47 ± 0.81 µM
n value (V66W/E67P mutant dSAMTOR; ITC, 25°C, V66W/E67P dSAMTOR): 0.88 ± 0.02
ΔH (V66W/E67P mutant dSAMTOR; ITC, 25°C, V66W/E67P dSAMTOR): -3.01 ± 0.08 kcal/mol
effect of SAM on interaction of hSAMTOR with GATOR1-KICSTOR (co-IP) [1]: comparable interactions with GATOR1 and KICSTOR in both the absence and presence of SAM
effect of SAM on interaction of the MTase domain with GATOR1-KICSTOR (co-IP) [2]: no apparent effect
Kd (hSAMTOR): 7 µM
